Measured values collected from several papers.
Each line is one published result; the experiments were not run side by side.
Target: Serine/threonine-protein kinase MARK2 (MARK2, Homo sapiens, UniProt Q7KZI7)

Oc1cccc(-c2nc(N3CCOCC3)c3oc4ncccc4c3n2)c1
remaining signal (cell-free assay; 0.5 µM): 92.9%

O=C(NCCCNc1nc(Nc2cccc(NC(=O)N3CCCC3)c2)ncc1C1CC1)C1CCC1
remaining activity (enzyme activity; inhibitor; radiometric; 1 µM): 6%

Cc1noc([C@H]2C[C@@H](c3ccc(C(F)(F)F)cc3)CN(C(=O)N3CCS(=O)(=O)C3)C2)n1
remaining binding (cell-free assay; competition with immobilised ligand; 1 µM): 100%

O=C(NCCCNc1nc(Nc2cccc(NC(=O)N3CCCC3)c2)ncc1I)c1cccs1
remaining activity (enzyme activity; inhibitor; radiometric; 1 µM): 3%

c1ccc(CNc2nc(N3CCOc4ccccc43)nc3c2CCCC3)cc1
inhibition (target engagement in cells; inhibitor; chemoproteomics; 20 mM): -11.2%

CN(C)C1CCN(CC#Cc2nn(C3CCCC3)c3nc(NCc4ccccc4)ncc23)C1 (centres unmarked)
inhibition (enzyme activity; inhibitor; FRET; 10 µM): 16%

c1cc(CN2CCOCC2)cc(Nc2ncc(C3CC3)c(NCCc3c[nH]cn3)n2)c1
remaining activity (enzyme activity; inhibitor; radiometric; 1 µM): 14%

CC(=O)Nc1c(C(C)=O)c(=O)n(C)c2nc(-c3ccc(Cl)cc3Cl)c(-c3ccc(Cl)cc3)cc12
remaining binding (cell-free assay; competition with immobilised ligand; 1 µM): 100%

COc1cc(Nc2cnc(C#N)c(O[C@H](C)CN(C)C)n2)ncc1-c1cnn(C)c1
remaining activity (enzyme activity; inhibitor; radiometric; 10 µM): 57%

Cc1nn(CC(F)(F)F)cc1Nc1nccc(NCCc2cnc[nH]2)n1
remaining activity (enzyme activity; inhibitor; radiometric; 1 µM): 104%

COc1cc(/C=C/C(=O)CC(=O)/C=C/c2ccc(O)c(OC)c2)ccc1O
activity vs control (enzyme activity; inhibitor; 1 µM): 78%

O=C(NCCCNc1ccnc(Nc2cccc(NC(=O)N3CCCC3)c2)n1)C1CCC1
remaining activity (enzyme activity; inhibitor; radiometric; 1 µM): 82%

Cc1cc(-n2nc(Cc3cc(F)cc(C(F)(F)F)c3)nc2C)ccc1C(N)=O
remaining binding (cell-free assay; competition with immobilised ligand; 1 µM): 89%

Cc1cc(NC(=O)c2cccc3cc(-c4cccc5[nH]nc(N)c45)ccc23)ccc1F
activity vs control (enzyme activity; inhibitor; 0.1 µM): 94%

Cc1nn(CC(F)(F)F)cc1Nc1nccc(NCCCNC(=O)C2CCC2)n1
remaining activity (enzyme activity; inhibitor; radiometric; 1 µM): 103%

O=C(N[C@H]1CCCCC/C=C\C2C[C@@]2(C(=O)O)NC(=O)[C@@H]2C[C@@H](Oc3ccncc3)CN2C1=O)OC1CCCC1 (some centres unmarked)
remaining binding (binding; competition with immobilised ligand; 1 µM): 81%

CNc1cc(Oc2cc(C(=O)Nc3cc(N4CCN(C)CC4)cc(C(F)(F)F)c3)ccc2C)ncn1
inhibition (target engagement in cells; inhibitor; chemoproteomics; Huh-7; 1 µM): -25.4%

Cc1ccc(NC(=O)c2ccc(C)c(C(F)(F)F)c2)cc1C#Cc1nn(C2CCC(O)CC2)c2ncnc(N)c12 (centres unmarked)
remaining signal (cell-free assay; 10 µM): 98%

Cc1ccc(C(=O)NCc2ccsc2)cc1C#Cc1cn(C(C)C)c2ncnc(N)c12
activity vs control (enzyme activity; inhibitor; 1 µM): 99%

FC(F)(F)Oc1cccc(-c2cnc3ccc(-c4ccncc4)nn23)c1
activity vs control (enzyme activity; inhibitor; radiometric; 5 µM): 99%

O=C(NCCCNc1nc(Nc2cccc(NC(=O)N3CCCC3)c2)ncc1Br)C1CCC1
remaining activity (enzyme activity; inhibitor; radiometric; 1 µM): 2%

CC/C(=N\NC(=O)NCc1cccc(O)c1)c1ccc(O)c(C)c1O
inhibition (enzyme activity; inhibitor; 0.1 µM): -5.8%

Cc1c(C(=O)O)cc(-c2ccc(C3CCNCC3)cc2)c2ccc(-c3ccc(C(F)(F)F)cc3)cc12
remaining binding (binding; competition with immobilised ligand; 1 µM): 100%

CNC(=O)c1cc(Oc2ccc(NC(=O)Nc3ccc(Cl)c(C(F)(F)F)c3)cc2)ccn1
inhibition (enzyme activity; inhibitor; 10 µM): 26%

COc1cc2ncnc(Nc3ccc(Oc4ccccc4)c(C)c3C)c2cc1OC
inhibition (enzyme activity; inhibitor; 1 µM): 6%

Cc1ccc(Nc2nccc(N(C)c3ccc4c(C)n(C)nc4c3)n2)cc1S(N)(=O)=O
inhibition (enzyme activity; inhibitor; 0.3 µM): 27%

CN1CCN(c2cnc3c(C4CCN(C(=O)c5ccc(OC(F)(F)F)cc5N)CC4)ncnc3c2)CC1
remaining binding (cell-free assay; competition with immobilised ligand; 1 µM): 100%

CN1CC(Oc2cnc(C#N)cc2-c2ccn3nc(NC(=O)C4CC4)cc3c2)C1
inhibition (enzyme activity; inhibitor; 1 µM): -1%

O=C(Nc1cnc(Oc2ccc(F)cc2)nc1)N1CCc2ncccc2[C@@H]1c1ccc(F)cc1
remaining binding (cell-free assay; competition with immobilised ligand; 1 µM): 90%

O=C1NC(=O)c2cc(Nc3ccc(F)cc3)c(Nc3ccc(F)cc3)cc21
remaining signal (cell-free assay; 0.5 µM): 98.2%

O=C(NCCCNc1nc(Nc2cccc(CN3CCOCC3)c2)ncc1C1CC1)C1CCC1
remaining activity (enzyme activity; inhibitor; radiometric; 1 µM): 4%

CS(=O)(=O)c1cc(C2(NC(=O)c3cncc4c3cnn4-c3ccc(F)cc3)CC2)ccn1
remaining binding (cell-free assay; competition with immobilised ligand; 1 µM): 100%
